PubChem BioAssay AID651830 (Vanderbilt Specialized Chemistry Center, 2012)
The source made the active and inactive calls.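 Rule for the calls: active = inhibition above 50% in the panel binding assay; inactive = inhibition of 50% or less.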

Experiment: off-target binding across receptor panel, profiling panel, selectivity assay for mGlu3 NAM project, biochemical, Eurofins PanLabs, radioligand binding (AID 651830)
Settings: at 10 µM, stronger effect = higher value
Method in brief: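 Probe or stimulus: target-selective radioligand; Benchmarks: reference standards in each assay; Evaluation: % inhibition of radioligand binding; Measured by: radioligand binding displacement.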

SMILES: COc1ccc(C#Cc2ccc(C(=O)N3CCC[C@@H](O)C3)c(F)c2)cc1
- inhibition: 74% (active)
- inhibition (measured here: 5-HT1A binding): 71%
- inhibition (measured here: 5-HT2B binding): -12%
- inhibition (measured here: N-type calcium channel binding): 22%
- inhibition (measured here: P2X binding): 31%
- inhibition (measured here: adenosine A3 binding): 45%
- inhibition (measured here: alpha1D adrenergic binding): 20%
- inhibition (measured here: dopamine D3 binding): 24%
- inhibition (measured here: hERG binding): 28%
- inhibition (measured here: kainate receptor binding): 19%
- inhibition (measured here: norepinephrine transporter binding): 25%
- inhibition (measured here: serotonin transporter binding): -1%
- inhibition (measured here: sigma1 binding): 33%
